PKD1 kinase inh = inhibitors of human PKD1 kinase. PKD1 kinase fluorescence polarization assay. AID 797. inhibition, % (test concentration not listed). 200,000 tested, 0.056% active. Q15139
Target sequence (Q15139 whole entry, looked up): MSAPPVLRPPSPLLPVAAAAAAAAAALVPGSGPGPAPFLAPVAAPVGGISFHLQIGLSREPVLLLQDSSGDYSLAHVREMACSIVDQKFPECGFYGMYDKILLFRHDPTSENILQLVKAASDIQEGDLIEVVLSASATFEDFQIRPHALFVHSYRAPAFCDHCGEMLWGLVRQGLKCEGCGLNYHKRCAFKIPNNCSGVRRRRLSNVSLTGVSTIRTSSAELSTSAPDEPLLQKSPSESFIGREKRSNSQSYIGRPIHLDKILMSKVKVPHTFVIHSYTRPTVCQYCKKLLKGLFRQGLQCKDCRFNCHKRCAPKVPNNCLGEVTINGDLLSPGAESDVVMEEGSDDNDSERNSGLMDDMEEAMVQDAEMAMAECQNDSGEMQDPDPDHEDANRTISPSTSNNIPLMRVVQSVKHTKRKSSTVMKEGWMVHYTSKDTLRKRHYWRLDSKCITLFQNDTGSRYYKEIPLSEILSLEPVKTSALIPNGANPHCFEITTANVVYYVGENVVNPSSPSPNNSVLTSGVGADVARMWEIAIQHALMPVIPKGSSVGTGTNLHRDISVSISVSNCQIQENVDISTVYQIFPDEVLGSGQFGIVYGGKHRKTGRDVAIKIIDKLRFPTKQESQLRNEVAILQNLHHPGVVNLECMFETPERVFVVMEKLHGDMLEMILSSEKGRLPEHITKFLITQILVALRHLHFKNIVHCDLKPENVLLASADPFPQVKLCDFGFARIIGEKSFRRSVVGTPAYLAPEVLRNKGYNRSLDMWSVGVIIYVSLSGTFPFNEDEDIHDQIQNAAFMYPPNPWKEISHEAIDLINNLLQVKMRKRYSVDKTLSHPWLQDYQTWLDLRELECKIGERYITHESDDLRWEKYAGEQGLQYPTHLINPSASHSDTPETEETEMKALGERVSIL
Arbovirus inh = antivirals against arbovirus infection | arbovirus infection cell-based antiviral screen | inhibition, % at 10 µM | 200,000 tested, 0.37% active | AID 1251; in the data active means inhibition above about 30%
Wee1 degr inh = inhibitors of human Wee1 degradation; HeLa Luc-Wee1K328M stability, luciferase luminescence; 100% = proteasome inhibitor MG132 effect; reporter increase, % at 5 µM; 220,000 tested, 1.2% active;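 active means activation above the mean of all tested compounds plus 3 SD, set per screening run, cut at about 8.8% in these data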;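 further: cells exposed to compound for 20 h before luminescence read; 0% = DMSO alone and 100% = MG132 at 30 µM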
CHOP inhibitor = blocks CHOP induction under ER stress. inhibition, % at 10 µM. CHO-K1 CHOP-promoter luciferase, tunicamycin-induced, 15-18 h. AID 2732. 220,000 tested, 3.8% active;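 active means compounds that reduced the stress-induced luciferase reporter signal by more than about 70% of percent inhibition, limit read from the data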;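 further: 0% = tunicamycin plus vehicle and 100% = wells without tunicamycin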
Rad51 HR inh = Rad51 (human) homologous recombination inhibition | hRad51 DNA strand exchange, fluorescence dequenching | inhibition, % at 10 µM | 200,000 tested, 0.085% active;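 active means inhibition above 40% at the single screening dose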;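 further: 0% = DMSO control wells and 100% = blanks with heterologous ssDNA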
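material = hRad51 filaments on single-stranded DNA | reagent = Donor/quencher-labelled 47-bp dsDNA substrate | compound = 10 µM final, single point | schedule = strand-exchange reaction 15 min at room temperature | measured by = fluorescein emission 520 nm, excitation 485 nm | read-out basis = % inhibition versus plate control and blank means | benchmarks = plate controls and plate blanks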
L major viab = reduces viability of Leishmania major promastigotes; resazurin fluorescence viability; inhibition, % at 10 µM; 200,000 tested, 9% active;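 further: promastigotes grown with compound for 44 hours at 28 °C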
* marks the source's active call; other numbers are inactive results; . = no result given. Shown are actives, neighbours in structure and some others; about 12% of the full set was active somewhere. Unless noted, no stated cut-off is given here; in the data, active means inhibition above about 50%; inactive means the rest.

SMILES	PKD1 kinase inh	Arbovirus inh	Wee1 degr inh	CHOP inhibitor	Rad51 HR inh	L major viab
Cc1ccc(C(=O)C2CN3CCC2CC3)cc1 (centres undefined)	-6.9	-3.4	0.7	25.9	-7.3	73.5*
Cn1c(O)c(/C=C2/C=CC=N2)c(=O)[nH]c1=O	.	.	-2.2	-0.8	14.7	.
CCN1C(=O)/C(=C/c2ccc3c(c2)CCN3CCCCl)C(=O)NC1=S	-6.5	-4.9	-0.1	89.8*	-30.5	100.0*
COC(=O)C(O)(c1ccc(N(C)C(=O)c2cccs2)cc1)C(F)(F)F (centres undefined)	3.8	2.8	1.3	48.5	-10.7	97.0*
CSc1ccc(CN2CCN(C(=O)COc3cccc(C)c3)CC2)cc1	-1.8	-1.0	-1.7	11.5	-4.3	86.6*
CCCCOc1ccc(CN2CCN(CC)CC2)cc1	-1.4	-14.9	0.7	-22.3	-7.8	86.1*
COCCNC(=O)c1c(N)n(CCC(C)C)c2nc3ccccc3nc12	-8.1	-31.6	0.3	67.7	7.5	100.2*
CCOP(=O)(OCC)C(O)c1ccc(OC)cc1 (centres undefined)	.	.	-3.0	7.0	16.9	.
COc1ccc(Cn2c(N)c(C(=O)NCc3ccco3)c3nc4ccccc4nc32)cc1OC	8.4	-18.6	2.5	.	.	59.3*
COc1cccc(CCNCc2ccc(SC)cc2)c1	-1.5	3.2	4.3	21.3	2.2	50.5*
CC(C)(C)N1C(=O)NC(=O)/C(=C\c2ccc3c(c2)CCN3CCCCl)C1=O	.	.	-1.1	13.7	-124.4	.
CC(=O)c1cccc(OCC(O)CN2CC=C(c3ccccc3)CC2)c1 (centres undefined)	-2.4	-4.5	-0.4	-16.7	-13.3	93.7*
CCN1C(=O)/C(=C\c2ccc([N+](=O)[O-])s2)C(=O)NC1=S	-0.3	-16.5	1.9	-88.2	12.4	99.4*
CCOC(=O)C(O)(c1ccc(N(CC)S(=O)(=O)c2ccc(C)cc2)cc1)C(F)(F)F (centres undefined)	-7.2	-2.3	-0.8	64.5	1.4	92.5*
CSc1ccc(CNC(C)C(O)c2ccccc2)cc1 (centres undefined)	0.6	-0.7	1.1	-15.1	2.8	84.3*
COC(=O)C(O)(c1ccc(N(C)S(=O)(=O)c2ccccc2)cc1)C(F)(F)F (centres undefined)	8.4	6.2	-0.7	25.2	-4.4	99.7*
CCOC(=O)C(O)(c1ccc(N(C)C(=O)COc2ccccc2)cc1)C(F)(F)F (centres undefined)	3.7	.	0.2	.	-3.1	25.4
C=CCN(CC#CCOc1ccccc1OC)CC=C	-3.5	-4.5	0.2	0.6	.	3.6
COc1ccc(OC)c(N2Cc3ccccc3C2=N)c1	-2.3	1.3	0.2	-6.2	16.2	7.4
Cc1ccsc1C(=O)C1CCCN(Cc2ccn[nH]2)C1 (centres undefined)	-0.5	6.9	-1.6	-0.8	.	6.2
Cc1ccc(-c2nc(N(C)C3CCN(C)CC3)c3ccccc3n2)cc1	2.0	-36.9	0.3	12.2	9.8	99.0*
O=C(c1ccc2c(c1)OCO2)C1CCCN(Cc2ccccn2)C1 (centres undefined)	1.4	1.6	-2.9	-4.2	-4.9	-5.3
Cc1ccc(-n2c(O)c(C=Nc3ccc(Br)cn3)c(=O)[nH]c2=O)cc1	-3.9	0.2	-1.6	5.1	2.8	-5.2
C=CCN1C(=O)/C(=C/c2ccc3c(c2)CCCN3CCC)C(=O)NC1=S	16.9	-18.4	-0.2	14.5	-33.6	91.4*
CCCN(CCC)[C@H]1CCc2c(F)ccc(O)c2C1	.	.	.	-4.2	.	.
SMILES	PKD1 kinase inh	Arbovirus inh	Wee1 degr inh	CHOP inhibitor	Rad51 HR inh	L major viab
O=C(c1cc(C(=O)NCc2ccc(Cl)cc2)c(=O)n(Cc2ccc(Cl)cc2)c1)c1cc(F)ccc1O	6.7	-4.2	1.5	36.8	.	16.3
NC(=O)c1ccc(OCC(O)CN2CC=C(c3ccc(F)cc3)CC2)cc1 (centres undefined)	.	.	.	-6.8	.	.
COC(=O)C(O)(c1ccc(N(C)C(=O)c2ccc(Cl)c(Cl)c2)cc1)C(F)(F)F (centres undefined)	2.9	-4.2	2.1	20.2	10.4	63.9*
COc1cc(NC(=O)CN2C3CCC2CC(O)(c2cccnc2)C3)cc(OC)c1 (centres undefined)	-8.3	-1.9	0.2	19.2	-0.9	93.3*
Cc1cccc(OCC(=O)N2CCN(Cc3cccnc3)CC2)c1	2.8	9.3	5.4	4.2	-1.0	2.5
CN1CCN(c2ccc3ccccc3n2)CC1	.	.	.	5.5	.	.
CC(C)NS(=O)(=O)c1ccc(OCC(=O)N2CCN(Cc3ccc4c(c3)OCO4)CC2)c(Cl)c1	-1.6	-1.5	-3.1	28.2	-2.8	55.9*
COc1cc(/C=C2\C(=O)NC(=O)N(c3ccccc3)C2=O)c([N+](=O)[O-])cc1OC	7.7	-6.4	1.9	16.4	-57.4	-1.7
CCOC(=O)C1=C(C)OC(N)=C(C(=O)OCC)C12C(=O)Nc1ccc(Br)cc12 (centres undefined)	2.0	2.6	0.3	35.0	.	50.6*
N#CCCn1cc(C(=O)Nc2ccccc2Br)c(-c2ccc([N+](=O)[O-])cc2)n1	8.1	-4.6	0.2	17.4	-1.5	-1.4
CN(C)C(=O)Oc1noc2cc(Cl)ccc12	.	.	-1.0	0.3	14.0	.
CSc1ccc(C(=O)C2CCCN(Cc3cccnc3)C2)cc1 (centres undefined)	1.3	7.6	-2.3	14.0	.	85.1*
CCCNC(=O)c1c(N)n(Cc2ccco2)c2nc3ccccc3nc12	-2.8	-1.6	4.4	83.0*	-25.0	46.8
O=C1NC(=S)N(C2CC2)C(=O)/C1=C/c1ccc2c(c1)CCN2CCCCl	-10.4	-4.3	-1.8	-33.8	-28.0	73.8*
CCOC(=O)c1c(C)n(CCN2CCN(C)CC2)c2ccc(OC)cc12	1.0	-9.4	-0.5	6.5	3.2	16.0
C=CCNC(=O)c1c(N)n(CCN2CCOCC2)c2nc3ccccc3nc12	0.5	9.9	-0.6	29.8	-1.3	38.7
O=C1NC(=O)C(=Cc2cc(Cl)ccc2OCc2ccc(C(=O)O)cc2)C(=O)N1	-1.4	-2.3	-4.3	2.4	0.8	93.5*
COC(=O)C1=C(c2cccc(OC)c2OC)C[C@@H]2CC[C@H]1N2C(=O)NC(C)C	.	.	.	.	2.7	.
CCOC(=O)c1c(NS(=O)(=O)c2ccccc2)n(CCCOC)c2nc3ccccc3nc12	-9.8	0.6	-3.0	-16.2	-9.1	96.0*
O=C(O)[C@@H]1CCN1	.	.	.	6.0	.	.
Cc1ccc(O)c(C(=O)c2cc(C(=O)NCCC(C)C)c(=O)n(CCC(C)C)c2)c1	2.5	-5.2	-1.1	37.1	22.8	81.5*
CN(C(=O)Oc1ccc(Cl)c2cccnc12)c1ccccc1	-12.4	5.4	1.0	7.0	3.4	53.5*
O=C(c1ccc(-c2ccccc2)cc1)C1CCCN(Cc2ccn[nH]2)C1 (centres undefined)	-0.5	-29.9	-0.3	14.6	13.6	98.5*

Assay outcomes as filed in PubChem BioAssay.
